# Assay results from ChEMBL document CHEMBL2417509, “Synthesis and biological evaluation of prodigiosene conjugates of porphyrin, estrone and 4-hydroxytamoxifen” (2013).
# Key:
# Assay type in all cases: functional
# [1] = tested on: SR; experiment: Cytotoxicity against human SR cells after 2 days by sulforhodamine B assay; settings: 48 h
# Summary of the method: (§1)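 NCI DTP NCI60 multi-dose screen (59 human tumour lines available). Cells exposed to compound over a 5-log mol/L concentration range for 2 days, then fixed and stained with sulphorhodamine B, with optical density read. Growth inhibition calculated relative to time-zero cells and untreated cells, giving GI50 (half-maximal growth inhibition concentration). Average of two replicates.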
# [2] = tested on: Malme-3M; experiment: Cytotoxicity against human MALME-3M cells after 2 days by sulforhodamine B assay; settings: 48 h
# Summary of the method: (§2)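 NCI60 multi-dose screen, 59 human tumour lines available. Cells exposed to compound across a 5-log mol/L concentration range for 2 days, then fixed and stained with sulphorhodamine B, optical density read. Growth inhibition calculated against time-zero control and untreated cells. GI50 derived from the dose series, average of two replicates.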
# [3] = tested on: HCT-15; experiment: Cytotoxicity against human HCT15 cells after 2 days by sulforhodamine B assay; settings: HCT-15, 48 h; summary of the method: as §2
# [4] = tested on: SK-MEL-2; experiment: Cytotoxicity against human SK-MEL-2 cells after 2 days by sulforhodamine B assay; settings: SK-MEL-2, 48 h; summary of the method: as §2
# [5] = tested on: HL-60(TB); experiment: Cytotoxicity against human HL-60(TB) cells after 2 days by sulforhodamine B assay; settings: HL-60, 48 h
# Summary of the method: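 NCI60 multi-dose screen: cells exposed to compound over a 5-log mol/L concentration range for 2 days, then fixed and stained with sulphorhodamine B and optical density read. Growth inhibition calculated relative to time-zero control and untreated cells; GI50 reported as average of two replicates.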
# [6] = tested on: RXF 393; experiment: Cytotoxicity against human RXF393 cells after 2 days by sulforhodamine B assay; settings: RXF 393, 48 h; summary of the method: as §2
# [7] = tested on: KM12; experiment: Cytotoxicity against human KM12 cells after 2 days by sulforhodamine B assay; settings: KM12, 48 h; summary of the method: as §2
# [8] = tested on: SW-620; experiment: Cytotoxicity against human SW620 cells after 2 days by sulforhodamine B assay; settings: SW-620, 48 h; summary of the method: as §1
# [9] = tested on: NCI-H226; experiment: Cytotoxicity against human NCI-H226 cells after 2 days by sulforhodamine B assay; settings: NCI-H226, 48 h; summary of the method: as §2
# [10] = tested on: HOP-62; experiment: Cytotoxicity against human HOP62 cells after 2 days by sulforhodamine B assay; settings: HOP-62, 48 h; summary of the method: as §2
# [11] = tested on: K562; experiment: Cytotoxicity against human K562 cells after 2 days by sulforhodamine B assay; settings: K562, 48 h; summary of the method: as §2
# [12] = tested on: UACC-257; experiment: Cytotoxicity against human UACC257 cells after 2 days by sulforhodamine B assay; settings: UACC-257, 48 h; summary of the method: as §1
# [13] = tested on: UACC-62; experiment: Cytotoxicity against human UACC62 cells after 2 days by sulforhodamine B assay; settings: UACC-62, 48 h; summary of the method: as §1
# [14] = tested on: ACHN; experiment: Cytotoxicity against human ACHN cells after 2 days by sulforhodamine B assay; settings: 48 h; summary of the method: as §2
# [15] = tested on: MDA-MB-231; experiment: Cytotoxicity against human MDA-MB-231 cells after 2 days by sulforhodamine B assay; settings: MDA-MB-231, 48 h; summary of the method: as §2
# [16] = tested on: RPMI-8226; experiment: Cytotoxicity against human RPMI8226 cells after 2 days by sulforhodamine B assay; settings: RPMI-8226, 48 h; summary of the method: as §2
# [17] = tested on: SK-MEL-28; experiment: Cytotoxicity against human SK-MEL-28 cells after 2 days by sulforhodamine B assay; settings: SK-MEL-28, 48 h; summary of the method: as §2
# [18] = tested on: MCF7; experiment: Cytotoxicity against human MCF7 cells after 2 days by sulforhodamine B assay; settings: MCF7, 48 h; summary of the method: as §2
# [19] = tested on: OVCAR-3; experiment: Cytotoxicity against human OVCAR3 cells after 2 days by sulforhodamine B assay; settings: OVCAR-3, 48 h; summary of the method: as §2
# [20] = tested on: CCRF-CEM; experiment: Cytotoxicity against human CCRF-CEM cells after 2 days by sulforhodamine B assay; settings: 48 h; summary of the method: as §2
# [21] = tested on: IGROV-1; experiment: Cytotoxicity against human IGROV1 cells after 2 days by sulforhodamine B assay; settings: IGROV-1, 48 h; summary of the method: as §2
# [22] = tested on: OVCAR-8; experiment: Cytotoxicity against human OVCAR8 cells after 2 days by sulforhodamine B assay; settings: OVCAR-8, 48 h; summary of the method: as §2
# [23] = tested on: HCC 2998; experiment: Cytotoxicity against human HCC2998 cells after 2 days by sulforhodamine B assay; settings: HCC 2998, 48 h; summary of the method: as §2
# [24] = tested on: SK-MEL-5; experiment: Cytotoxicity against human SK-MEL-5 cells after 2 days by sulforhodamine B assay; settings: SK-MEL-5, 48 h; summary of the method: as §2
# [25] = tested on: BT-549; experiment: Cytotoxicity against human BT549 cells after 2 days by sulforhodamine B assay; settings: BT-549, 48 h; summary of the method: as §2
# [26] = tested on: PC-3; experiment: Cytotoxicity against human PC3 cells after 2 days by sulforhodamine B assay; settings: PC-3, 48 h; summary of the method: as §2
# [27] = tested on: COLO 205; experiment: Cytotoxicity against human COLO205 cells after 2 days by sulforhodamine B assay; settings: COLO 205, 48 h; summary of the method: as §2
# [28] = tested on: UO-31; experiment: Cytotoxicity against human UO31 cells after 2 days by sulforhodamine B assay; settings: UO-31, 48 h; summary of the method: as §1
# [29] = Cytotoxicity against human Hs578T cells after 2 days by sulforhodamine B assay; settings: Hs-578T, 48 h; summary of the method: as §2
# [30] = tested on: SNB-75; experiment: Cytotoxicity against human SNB75 cells after 2 days by sulforhodamine B assay; settings: SNB-75, 48 h; summary of the method: as §1
# [31] = read-out: LC50 (the source's name)
smiles,measurement,setting,value
CCC(=C(c1ccc(OCCN(C)C)cc1)c1ccc(OC(=O)CCCCC(=O)C2=C(C)/C(=C/c3[nH]c(-c4ccc[nH]4)cc3OC)N=C2C)cc1)c1ccccc1,GI50,[1],3.02 µM
same,LC50 (concentration giving 50% net cell kill),[1],> 100 µM
same,TGI,[1],20.9 µM
same,GI50,[2],9.33 µM
same,LC50,[2],> 100 µM
same,TGI,[2],34.7 µM
same,GI50,[3],4.47 µM
same,LC50,[3],> 100 µM
same,TGI,[3],28.8 µM
same,GI50,[4],16.6 µM
same,LC50,[4],67.6 µM
same,TGI,[4],33.1 µM
same,GI50,[5],18.2 µM
same,TGI,[5],41.7 µM
same,CC50,[5]; [31],97.7 µM
same,GI50,[6],3.89 µM
same,LC50 (concentration killing 50% of cells),[6],44.7 µM
same,TGI,[6],17.8 µM
same,GI50,[7],3.72 µM
same,LC50,[7],46.8 µM
same,TGI,[7],14.4 µM
same,GI50,[8],3.16 µM
same,LC50 (concentration killing 50% of cells),[8],34.7 µM
same,TGI,[8],11.5 µM
same,GI50,[9],14.1 µM
same,LC50,[9],83.2 µM
same,TGI,[9],34.7 µM
same,GI50,[10],12.3 µM
same,TGI,[10],24.5 µM
same,CC50,[10]; [31],50.1 µM
same,GI50,[11],3.16 µM
same,LC50 (concentration killing 50% of cells),[11],72.4 µM
same,TGI,[11],12.6 µM
same,GI50,[12],12 µM
same,TGI,[12],28.8 µM
same,CC50,[12]; [31],69.2 µM
same,GI50,[13],4.9 µM
same,TGI,[13],17.8 µM
same,CC50,[13]; [31],45.7 µM
same,GI50,[14],4.79 µM
same,LC50 (concentration killing 50% of cells),[14],77.6 µM
same,TGI,[14],22.9 µM
same,GI50,[15],2 µM
same,LC50,[15],33.9 µM
same,TGI,[15],11.5 µM
same,GI50,[16],3.16 µM
same,LC50 (concentration killing 50% of cells present at time zero),[16],> 100 µM
same,TGI,[16],19 µM
same,GI50,[17],11.5 µM
same,LC50,[17],49 µM
same,TGI,[17],24 µM
same,GI50,[18],0.05 µM
same,LC50 (concentration giving 50% net cell kill),[18],4.68 µM
same,TGI,[18],1.2 µM
same,GI50,[19],11.7 µM
same,LC50,[19],63.1 µM
same,TGI,[19],26.9 µM
same,GI50,[20],0.32 µM
same,TGI,[20],> 100 µM
same,CC50,[20]; [31],> 100 µM
same,GI50,[21],13.2 µM
same,LC50,[21],> 100 µM
same,TGI,[21],45.7 µM
same,GI50,[22],6.61 µM
same,LC50,[22],47.9 µM
same,TGI,[22],19.9 µM
same,GI50,[23],13.2 µM
same,LC50 (50% lethal concentration),[23],53.7 µM
same,TGI,[23],26.9 µM
same,GI50,[24],1.62 µM
same,LC50 (concentration killing 50% of cells),[24],6.03 µM
same,TGI,[24],3.09 µM
same,GI50,[25],3.55 µM
same,LC50 (concentration killing 50% of cells present at time zero),[25],41.7 µM
same,TGI,[25],17 µM
same,GI50,[26],4.57 µM
same,LC50 (concentration killing 50% of cells),[26],58.9 µM
same,TGI,[26],20.4 µM
same,GI50,[27],10.7 µM
same,LC50 (concentration killing 50% of cells),[27],50.1 µM
same,TGI,[27],22.9 µM
same,GI50,[28],2.82 µM
same,LC50,[28],87.1 µM
same,TGI,[28],21.4 µM
same,GI50,[29],5.01 µM
same,TGI,[29],47.9 µM
same,CC50,[29]; [31],> 100 µM
same,GI50,[30],5.25 µM
same,LC50 (concentration killing 50% of starting cells),[30],44.7 µM
same,TGI,[30],18.2 µM
